Assays:
Format in all cases: functional
[1] = tested on: Staphylococcus aureus; assay: Antimicrobial activity against Staphylococcus aureus ATCC 29213 by broth dilution method; conditions: Staphylococcus aureus, ATCC 29213
[2] = tested on: Staphylococcus aureus; assay: Antimicrobial activity against methicillin-resistant Staphylococcus aureus clinical isolate 235 by broth dilution method
[3] = tested on: Staphylococcus aureus; assay: Antimicrobial activity against methicillin-resistant Staphylococcus aureus clinical isolate 218 by broth dilution method
[4] = tested on: Staphylococcus aureus; assay: Antimicrobial activity against methicillin-resistant Staphylococcus aureus clinical isolate 232 by broth dilution method
[5] = tested on: Staphylococcus aureus; assay: Bactericidal activity against methicillin-resistant Staphylococcus aureus clinical isolate 255 after 24 hrs; conditions: isolate 255, 24 h
Outline: (§1)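 Bactericidal concentration: 0.1 ml from wells at the MIC dilution and the dilutions on either side was streaked onto tryptic soy agar and incubated 24 h. It was taken as the lowest drug concentration giving no growth (100% killing).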

[6] = tested on: Staphylococcus epidermidis; assay: Bactericidal activity against Staphylococcus epidermidis ATCC 12228 after 24 hrs; conditions: ATCC 12228, 24 h
Outline: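 MBC: after MIC determination, 0.1 ml from the MIC well and from two dilutions either side streaked on tryptic soy agar, incubated 24 h; MBC taken as lowest concentration giving no growth (100% kill).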

[7] = tested on: Staphylococcus aureus; assay: Bactericidal activity against methicillin-resistant Staphylococcus aureus clinical isolate 257 after 24 hrs; conditions: isolate 257, 24 h; outline: as §1
[8] = tested on: Staphylococcus aureus; assay: Bactericidal activity against methicillin-resistant Staphylococcus aureus clinical isolate 259 after 24 hrs; conditions: isolate 259, 24 h; outline: as §1
[9] = tested on: Staphylococcus aureus; assay: Bactericidal activity against methicillin-resistant Staphylococcus aureus clinical isolate 238 after 24 hrs; conditions: isolate 238, 24 h; outline: as §1
[10] = tested on: Staphylococcus aureus; assay: Bactericidal activity against methicillin-resistant Staphylococcus aureus clinical isolate 236 after 24 hrs; conditions: isolate 236, 24 h; outline: as §1
[11] = tested on: Staphylococcus aureus; assay: Bactericidal activity against methicillin-resistant Staphylococcus aureus clinical isolate 237 after 24 hrs; conditions: isolate 237, 24 h; outline: as §1
[12] = tested on: Staphylococcus aureus; assay: Antimicrobial activity against methicillin-resistant Staphylococcus aureus clinical isolate 212 by broth dilution method
[13] = tested on: Staphylococcus aureus; assay: Antimicrobial activity against methicillin-resistant Staphylococcus aureus clinical isolate 260 by broth dilution method
[14] = tested on: Nakaseomyces glabratus; assay: Antimicrobial activity against Candida glabrata ATCC 18804 by broth dilution method
[15] = tested on: Staphylococcus aureus; assay: Antimicrobial activity against methicillin-resistant Staphylococcus aureus clinical isolate 215 by broth dilution method
[16] = tested on: Candida parapsilosis; assay: Antimicrobial activity against Candida parapsilosis ATCC 90030 by broth dilution method; conditions: Lodderomyces parapsilosis
[17] = tested on: Staphylococcus aureus; assay: Antimicrobial activity against methicillin-resistant Staphylococcus aureus clinical isolate 238 by broth dilution method
[18] = tested on: Staphylococcus aureus; assay: Bactericidal activity against methicillin-resistant Staphylococcus aureus clinical isolate 232 after 24 hrs; conditions: isolate 232, 24 h; outline: as §1
[19] = tested on: Staphylococcus aureus; assay: Antimicrobial activity against methicillin-resistant Staphylococcus aureus clinical isolate 255 by broth dilution method
[20] = tested on: Staphylococcus aureus; assay: Bactericidal activity against Staphylococcus aureus ATCC 29213 after 24 hrs; conditions: ATCC 29213, 24 h; outline: as §1
[21] = tested on: Staphylococcus aureus; assay: Antimicrobial activity against methicillin-resistant Staphylococcus aureus clinical isolate 259 by broth dilution method
[22] = tested on: Staphylococcus epidermidis; assay: Antimicrobial activity against Staphylococcus epidermidis ATCC 12228 by broth dilution method
[23] = tested on: Staphylococcus aureus; assay: Antimicrobial activity against methicillin-resistant Staphylococcus aureus clinical isolate 205 by broth dilution method
[24] = tested on: Staphylococcus aureus; assay: Antimicrobial activity against methicillin-resistant Staphylococcus aureus clinical isolate 231 by broth dilution method
[25] = tested on: Staphylococcus aureus; assay: Antimicrobial activity against methicillin-resistant Staphylococcus aureus clinical isolate 257 by broth dilution method
[26] = tested on: Staphylococcus aureus; assay: Antimicrobial activity against methicillin-resistant Staphylococcus aureus clinical isolate 207 by broth dilution method
[27] = tested on: Staphylococcus aureus; assay: Antimicrobial activity against methicillin-resistant Staphylococcus aureus clinical isolate 237 by broth dilution method
[28] = tested on: Candida tropicalis; assay: Antimicrobial activity against Candida tropicalis ATCC 750 by broth dilution method
[29] = tested on: Staphylococcus aureus; assay: Bactericidal activity against methicillin-resistant Staphylococcus aureus clinical isolate 235 after 24 hrs; conditions: isolate 235, 24 h; outline: as §1
[30] = tested on: Staphylococcus aureus; assay: Antimicrobial activity against methicillin-resistant Staphylococcus aureus clinical isolate 178 by broth dilution method
[31] = tested on: Staphylococcus aureus; assay: Antimicrobial activity against methicillin-resistant Staphylococcus aureus clinical isolate by broth dilution method
[32] = tested on: Staphylococcus aureus; assay: Antimicrobial activity against methicillin-resistant Staphylococcus aureus clinical isolate 264 by broth dilution method
[33] = tested on: Staphylococcus aureus; assay: Antimicrobial activity against methicillin-resistant Staphylococcus aureus clinical isolate 227 by broth dilution method
[34] = tested on: Staphylococcus aureus; assay: Bactericidal activity against methicillin-resistant Staphylococcus aureus clinical isolate 264 after 24 hrs; conditions: isolate 264, 24 h; outline: as §1
[35] = tested on: Escherichia coli; assay: Antimicrobial activity against Escherichia coli ATCC 11229 by broth dilution method; conditions: Escherichia coli, ATCC 11229
[36] = tested on: Staphylococcus aureus; assay: Antimicrobial activity against methicillin-resistant Staphylococcus aureus clinical isolate 176 by broth dilution method
[37] = tested on: Staphylococcus aureus; assay: Bactericidal activity against methicillin-resistant Staphylococcus aureus clinical isolate 231 after 24 hrs; conditions: isolate 231, 24 h; outline: as §1
[38] = tested on: Candida albicans; assay: Antimicrobial activity against Candida albicans ATCC 22019 by broth dilution method
[39] = tested on: Staphylococcus aureus; assay: Antimicrobial activity against methicillin-resistant Staphylococcus aureus clinical isolate 225 by broth dilution method
[40] = tested on: Staphylococcus aureus; assay: Antimicrobial activity against methicillin-resistant Staphylococcus aureus clinical isolate 195 by broth dilution method
[41] = tested on: Staphylococcus aureus; assay: Antimicrobial activity against methicillin-resistant Staphylococcus aureus clinical isolate 236 by broth dilution method
[42] = tested on: Pseudomonas aeruginosa; assay: Antimicrobial activity against Pseudomonas aeruginosa ATCC 27853 by broth dilution method
[43] = tested on: Staphylococcus aureus; assay: Bactericidal activity against methicillin-resistant Staphylococcus aureus clinical isolate 260 after 24 hrs; conditions: isolate 260, 24 h; outline: as §1

CCCCCCCCCCCCCCOc1ccc(CNC(CO)(CO)CO)cc1.Cl
512 µg/mL: MBC [6]
5.36: -logMIC [22]
4 µg/mL: MIC [2] | MBC [9] | MBC [11] | MIC [17] | MIC [27] | MBC [37]
8 µg/mL: MIC [3] | MIC [4] | MBC [7] | MBC [10] | MIC [14] | MIC [16] | MBC [18] | MIC [19] | MBC [29] | MIC [30] | MIC50 ([31]; Staphylococcus aureus) | MIC [41] | MBC [43]
64 µg/mL: MBC [34]
5.03: -logMIC [31]
> 1020 µg/mL: MIC [12] | MIC [15] | MIC [26] | MIC90 ([31]; Staphylococcus aureus) | MIC [33] | MIC [39]
2 µg/mL: MIC [1] | MBC [8] | MIC [13] | MIC [21] | MIC ([22]; Staphylococcus epidermidis, ATCC 12228) | MIC [24] | MIC [25]
> 256 µg/mL: MIC [35] | MIC [42]
16 µg/mL: MBC [5] | MBC [20] | MIC [23] | MIC [32] | MIC [36] | MIC [38] | MIC [40]
32 µg/mL: MIC [28]

CCC(C)n1ncn(-c2ccc(N3CCN(c4ccc(OCC5COC(Cn6cncn6)(c6ccc(Cl)cc6Cl)O5)cc4)CC3)cc2)c1=O (centres undefined) [ITRACONAZOLE]
> 512 µg/mL: MIC [16] | MIC [28]
256 µg/mL: MIC [14]

— ChEMBL document CHEMBL2380298, “Synthesis and antimicrobial activity of novel amphiphilic aromatic amino alcohols” (2013)
